For orientation: MIC means the lowest concentration found to suppress growth.

Values after ≈ are worked out from the molar mass of the structure shown. Active and inactive are the calls of the source. The rule behind the calls is not given here. Non-standard residues stand in square brackets, D forms with d. Residues, ends and D or L forms follow the SMILES beside them. *: point of attachment. Heptanoyl = CCCCCCC(=O)*; Octanoyl = CCCCCCCC(=O)*; Dab = NCC[C@H](N)C(=O)O

Here are results for 3 compounds from ChEMBL document CHEMBL4052819 (2017).

Common to all, as to type: functional
Assay [1] has as its system Staphylococcus aureus. Description: Antibacterial activity against methicillin-resistant Staphylococcus aureus ATCC 43300 after 18 to 20 hrs by broth microdilution method. In outline:
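Broth microdilution in tryptic soy broth: 2-fold dilutions mixed 1:1 with ~1.5 × 10^5 CFU/mL bacterial suspension in TSB, final 0.5–32 μg/mL, 37 °C for 18–20 h. MIC = lowest concentration with no visible growth. At least three independent experiments, one replicate each.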

Assay [2] relates to Acinetobacter baumannii. Description: Bactericidal activity against Acinetobacter baumannii ATCC 19606. The conditions noted are these: ATCC 19606 = CIP 70.34 = JCM 6841, read-out: MBC99.9. Put shortly:
(§1)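 MBC from MIC plates at end point: 50 μL from each well with no visible growth plated on tryptic soy agar and counted. MBC taken as lowest concentration giving ≥99.9% fall in viable count relative to initial inoculum. Three independent experiments, one replicate each.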

Assay [3] concerns Klebsiella pneumoniae. The assay is described as follows: Bactericidal activity against Klebsiella pneumoniae ATCC 13883. The conditions noted are these: read-out: MBC99.9. Put shortly: as §1
The test system of assay [4] is Pseudomonas aeruginosa. Description: Antibacterial activity against Pseudomonas aeruginosa ATCC 27853 after 18 to 20 hrs by broth microdilution method. Put shortly: (§2)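 Broth microdilution in tryptic soy broth: 2-fold dilutions mixed 1:1 with ~1.5 × 10^5 CFU/mL inoculum, final 0.5–32 μg/mL; 37 °C, 18–20 h. MIC taken as lowest concentration giving no visible growth. At least three independent experiments, one replicate each.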
On the technique in general: Dilution methods test growth across graded concentrations, often in twofold steps.

Assay [5] concerns Staphylococcus aureus. The assay is described as follows: Antibacterial activity against Staphylococcus aureus ATCC 29213 after 18 to 20 hrs by broth microdilution method. In outline:
as §2

The test system of assay [6] is Enterococcus faecium. Description: Bactericidal activity against Enterococcus faecium ATCC 19434. The conditions noted are these: read-out: MBC99.9. In outline: as §1
The subject of assay [7] is Escherichia coli. Description: Bactericidal activity against Escherichia coli ATCC 25922. The conditions noted are these: read-out: MBC99.9. Put shortly:
as §1

Assay [8] relates to Escherichia coli. The assay is described as follows: Antibacterial activity against Escherichia coli ATCC 25922 after 18 to 20 hrs in presence of 95% serum by broth microdilution method. In outline:
(§3)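 Same microdilution with human serum as medium: compound 2-fold diluted in 100% serum, mixed 1:1 with 90% serum holding ~1.5 × 10^5 CFU/mL, giving 95% serum and final 0.5–64 μg/mL. MIC read as no visible growth after incubation as for the broth test.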

Assay [9] deals with Acinetobacter baumannii. The assay is described as follows: Antibacterial activity against Acinetobacter baumannii ATCC 19606 after 18 to 20 hrs by broth microdilution method. The conditions noted are these: ATCC 19606 = CIP 70.34 = JCM 6841.
Assay [10] concerns Escherichia coli. Description: Antibacterial activity against Escherichia coli ATCC 25922 after 18 to 20 hrs by broth microdilution method. In outline:
as §2

Assay [11] deals with Staphylococcus aureus. Description: Bactericidal activity against Staphylococcus aureus ATCC 29213. The conditions noted are these: read-out: MBC99.9. In outline:
as §1

Assay [12] concerns Enterococcus faecium. Description: Antibacterial activity against Enterococcus faecium ATCC 19434 after 18 to 20 hrs by broth microdilution method. Put shortly:
as §2

The test system of assay [13] is Staphylococcus aureus. Description: Bactericidal activity against methicillin-resistant Staphylococcus aureus ATCC 43300. The conditions noted are these: read-out: MBC99.9. Put shortly: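 MBC taken at the end of the MIC test: 50 μL from each well without visible growth plated on tryptic soy agar. MBC = lowest concentration giving ≥99.9% reduction in viable cells relative to the initial inoculum. Three independent experiments, one replicate each.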

Assay [14] deals with Pseudomonas aeruginosa. The assay is described as follows: Bactericidal activity against Pseudomonas aeruginosa ATCC 27853. The conditions noted are these: read-out: MBC99.9. Put shortly: as §1
The test system of assay [15] is Klebsiella pneumoniae. The assay is described as follows: Antibacterial activity against Klebsiella pneumoniae ATCC 13883 after 18 to 20 hrs by broth microdilution method.
The subject of assay [16] is Staphylococcus aureus. Description: Antibacterial activity against Staphylococcus aureus ATCC 29213 after 18 to 20 hrs in presence of 95% serum by broth microdilution method. In outline: as §3
The subject of assay [17] is Escherichia coli. The assay is described as follows: Antibacterial activity against Escherichia coli ATCC 25922 in presence of 100% serum after 6 hrs by broth microdilution method. The conditions noted are these: ATCC 25922, 6 h. In outline:
(§4)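 Serum stability: compound added to 100% human serum at final 64 μg/mL, held at 37 °C, sampled at 0, 6, 12 and 24 h. […] Residual activity compared with untreated control.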

Assay [18] deals with Escherichia coli. The assay is described as follows: Antibacterial activity against Escherichia coli ATCC 25922 in presence of 100% serum after 12 hrs by broth microdilution method. The conditions noted are these: ATCC 25922, 12 h. Put shortly:
as §4

For assay [19], the system named is Escherichia coli. Description: Antibacterial activity against Escherichia coli ATCC 25922 in presence of 100% serum measured immediately post compound addition in serum by broth microdilution method. In outline:
as §4

Assay [20] concerns Pseudomonas aeruginosa. Description: Bactericidal activity against Pseudomonas aeruginosa ATCC 27853 after 60 mins in presence of LPS. Put shortly: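 P. aeruginosa at ~10^6 CFU/mL in TSB with E. coli O111:B4 LPS (final 10, 25, 50 or 100 μg/mL), then compound at final 16 μg/mL. Incubated 37 °C, 200 rpm, 60 min; survivors counted on TSA. Three independent experiments, one replicate each.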

Assay [21] deals with Escherichia coli. The assay is described as follows: Antibacterial activity against Escherichia coli ATCC 25922 in presence of 100% serum after 24 hrs by broth microdilution method. The conditions noted are these: ATCC 25922, 24 h. Put shortly: as §4
The subject of assay [22] is Staphylococcus aureus. The assay is described as follows: Antibiofilm activity against methicillin-resistant Staphylococcus aureus LAC established catheter-associated biofilm model at 20 times MIC after 72 hrs relative to control.

Take `CCCCCCC(=O)N[C@@H](CCN)C(=O)N[C@@H](Cc1ccccc1)C(=O)N[C@@H](CCN)C(=O)N[C@H](Cc1ccccc1)C(=O)N[C@@H](CC(C)C)C(=O)N[C@@H](CCN)C(=O)N[C@H](CC(C)C)C(=O)N[C@@H](CC(C)C)C(=O)N[C@@H](CO)C(N)=O` (Heptanoyl-[Dab]F[Dab][dF]L[Dab][dL]LS-NH2): the MIC in the assay on Staphylococcus aureus [1] was 16 to 32 µg/mL (≈ 13.9 to 27.8 µM); in the assay on Pseudomonas aeruginosa [4] it was 2 to 4 µg/mL (≈ 1.74 to 3.48 µM); with Staphylococcus aureus [5], 16 to 32 µg/mL (≈ 13.9 to 27.8 µM); in the assay with Escherichia coli [8], 32 µg/mL; against Acinetobacter baumannii [9], 8 µg/mL (≈ 6.95 µM); against Escherichia coli [10], 1 to 4 µg/mL (≈ 0.869 to 3.48 µM). In addition, the MIC against Enterococcus faecium [12] was determined as 16 µg/mL (≈ 13.9 µM); in the assay on Klebsiella pneumoniae [15] it was 4 µg/mL (≈ 3.48 µM); with Staphylococcus aureus [16], 64 µg/mL. Moreover, the MBC with Acinetobacter baumannii [2] was 8 µg/mL (≈ 6.95 µM); with Klebsiella pneumoniae [3], 8 µg/mL (≈ 6.95 µM); in the assay with Enterococcus faecium [6] it was 32 µg/mL (≈ 27.8 µM); in the assay with Escherichia coli [7], 32 µg/mL (≈ 27.8 µM); in the assay with Staphylococcus aureus [11] it was 16 to 32 µg/mL (≈ 13.9 to 27.8 µM); in the assay on Staphylococcus aureus [13], 32 µg/mL (≈ 27.8 µM). Also, the MBC in the assay with Pseudomonas aeruginosa [14] is 8 to 16 µg/mL (≈ 6.95 to 13.9 µM).

In the case of `CCCCCCCC(=O)N[C@@H](CCN)C(=O)N[C@H](C(=O)N[C@@H](CCN)C(=O)N[C@H](Cc1ccccc1)C(=O)N[C@@H](CC(C)C)C(=O)N[C@@H](CCN)C(=O)N[C@@H](C(=O)N[C@@H](CC(C)C)C(=O)N[C@@H](CO)C(N)=O)C(C)C)[C@@H](C)CC` (Octanoyl-[Dab]I[Dab][dF]L[Dab][dV]LS-NH2), the MIC against Staphylococcus aureus [1] was 8 to 16 µg/mL (≈ 7.17 to 14.3 µM); in the assay with Escherichia coli [17], 8 µg/mL; in the assay on Escherichia coli [18] it was 8 µg/mL; against Pseudomonas aeruginosa [4] it was 2 µg/mL (≈ 1.79 µM); with Escherichia coli [19], 8 µg/mL; against Staphylococcus aureus [5], 8 to 16 µg/mL (≈ 7.17 to 14.3 µM). Moreover, the MIC in the assay on Escherichia coli [8] was 8 µg/mL; in the assay on Acinetobacter baumannii [9], 16 µg/mL (≈ 14.3 µM); in the assay on Escherichia coli [10], 2 to 4 µg/mL (≈ 1.79 to 3.58 µM); against Enterococcus faecium [12] it was 16 µg/mL (≈ 14.3 µM); with Escherichia coli [21], 8 µg/mL; in the assay with Klebsiella pneumoniae [15], 8 to 16 µg/mL (≈ 7.17 to 14.3 µM). For the same compound, the MIC with Staphylococcus aureus [16] lay in the range of 16 to 32 µg/mL. The MBC with Acinetobacter baumannii [2] was 16 to 32 µg/mL (≈ 14.3 to 28.7 µM); with Klebsiella pneumoniae [3], 8 to 16 µg/mL (≈ 7.17 to 14.3 µM); in the assay with Enterococcus faecium [6], 16 to 32 µg/mL (≈ 14.3 to 28.7 µM); with Escherichia coli [7], 16 µg/mL (≈ 14.3 µM); in the assay on Staphylococcus aureus [11], 16 µg/mL (≈ 14.3 µM); in the assay with Staphylococcus aureus [13] it was 8 to 32 µg/mL (≈ 7.17 to 28.7 µM). Moreover, the MBC with Pseudomonas aeruginosa [14] lay within 8 to 16 µg/mL (≈ 7.17 to 14.3 µM). In addition, in the assay with Pseudomonas aeruginosa [20], the outcome was inactive.

In the case of `CCCCCCCCCC(=O)N[C@@H](Cc1c[nH]c2ccccc12)C(=O)N[C@@H](CC(N)=O)C(=O)N[C@@H](CC(=O)O)C(=O)N[C@@H]1C(=O)NCC(=O)N[C@@H](CCCN)C(=O)N[C@@H](CC(=O)O)C(=O)N[C@H](C)C(=O)N[C@@H](CC(=O)O)C(=O)NCC(=O)N[C@H](CO)C(=O)N[C@@H]([C@H](C)CC(=O)O)C(=O)N[C@@H](CC(=O)c2ccccc2N)C(=O)O[C@@H]1C` [DAPTOMYCIN], the Activity in the assay on Staphylococcus aureus [22] is listed as 17%.
